Reference: ChEMBL document CHEMBL2439948, “Discovery of DF-461, a Potent Squalene Synthase Inhibitor” (ACS Med Chem Lett, 2013)
Activity calls are given as the source filed them. The rule behind the calls is not given here.

How the values were obtained:
[1] = tested on: Rattus norvegicus; assay: Inhibition of cholesterol synthesis in Wistar rat at 1 mg/kg, po administered as single dose prior to [14C]mevalonolactone injection measured after 7 hrs by liquid scintillation counting; assay type: functional
Procedure, shortened: (§1)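 Rats given a single oral dose of 1 mg/kg; hepatic cholesterol synthesis inhibition (%) determined at 1, 4 and 7 h after dosing.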

[2] = tested on: Rattus norvegicus; assay: Inhibition of cholesterol synthesis in Wistar rat at 1 mg/kg, po administered as single dose prior to [14C]mevalonolactone injection measured after 4 hrs by liquid scintillation counting; assay type: functional; procedure, shortened: as §1
[3] = tested on: Rattus norvegicus; assay: Inhibition of cholesterol synthesis in Wistar rat at 1 mg/kg, po administered as single dose prior to [14C]mevalonolactone injection measured after 1 hr by liquid scintillation counting; assay type: functional; procedure, shortened: as §1
[4] = tested on: Hepatocyte; assay: Inhibition of cholesterol synthesis in rat hepatocytes assessed as formation of cholesterol using [14C]mevalonolactone as substrate after 1 hr by liquid scintillation counting; assay type: functional, cell-based
[5] = biological target: T1, Squalene synthase (Rattus norvegicus, UniProt Q02769); assay: Inhibition of rat hepatic microsomal squalene synthase using [3H]FPP as substrate after by scintillation spectrophotometry
T1 sequence (Q02769 whole entry): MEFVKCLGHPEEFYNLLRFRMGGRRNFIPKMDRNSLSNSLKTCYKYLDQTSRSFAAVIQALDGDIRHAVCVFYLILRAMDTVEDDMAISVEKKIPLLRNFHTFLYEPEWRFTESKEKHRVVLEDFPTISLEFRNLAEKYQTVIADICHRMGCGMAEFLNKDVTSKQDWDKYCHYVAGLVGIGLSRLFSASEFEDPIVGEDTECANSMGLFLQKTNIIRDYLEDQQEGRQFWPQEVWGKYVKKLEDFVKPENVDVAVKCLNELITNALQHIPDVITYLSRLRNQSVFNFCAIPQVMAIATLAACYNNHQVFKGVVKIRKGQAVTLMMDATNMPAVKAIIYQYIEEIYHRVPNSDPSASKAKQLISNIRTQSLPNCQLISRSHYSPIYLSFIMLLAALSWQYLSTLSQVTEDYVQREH

[6] = Lipophilicity, log D of the compound at pH 7.4; assay type: physicochemical; settings: buffer
[7] = tested on: Rattus norvegicus; assay: Inhibition of cholesterol synthesis in Wistar rat at 3 mg/kg, po administered as single dose prior to [14C]mevalonolactone injection measured after 1 hr by liquid scintillation counting
[8] = tested on: marmosets; assay: Reduction in triglyceride level in marmosets at 30 mg/kg/day, po for 7 days; assay type: functional, Callitrichinae sp.; design: scale not given: the % may be the effect or the level left
Procedure, shortened: (§2)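 Marmosets dosed orally at 30 mg/kg/day for 7 days. Plasma total, non-HDL and HDL cholesterol and triglyceride reported as mean percentage change from each animal's initial values (n = 7, 8). Significance was tested against initial values.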

[9] = tested on: marmosets; assay: Reduction in HDL cholesterol level in marmosets at 30 mg/kg/day, po for 7 days; assay type: functional, Callitrichinae sp.; design: scale not given: the % may be the effect or the level left; procedure, shortened: as §2
[10] = tested on: marmosets; assay: Reduction in non-HDL cholesterol level in marmosets at 30 mg/kg/day, po for 7 days; assay type: functional, Callitrichinae sp.; design: scale not given: the % may be the effect or the level left; procedure, shortened: as §2
[11] = tested on: marmosets; assay: Reduction in total cholesterol level in marmosets at 30 mg/kg/day, po for 7 days; assay type: functional, Callitrichinae sp.; design: scale not given: the % may be the effect or the level left; procedure, shortened: as §2
[12] = tested on: Rattus norvegicus; assay: Drug uptake in rats liver assessed per gram of tissue at 3 mg/kg, po administered as single dose measured at 1 hr
[13] = tested on: Rattus norvegicus; assay: Partition co-efficient, Kp in rats liver assessed per gram of tissue at 3 mg/kg, po administered as single dose measured at 1 hr
[14] = tested on: Rattus norvegicus; assay: Inhibition of cholesterol synthesis in po dosed Wistar rat administered as single dose prior to [14C]mevalonolactone injection measured after 7 hrs by liquid scintillation counting; assay type: functional
[15] = tested on: Rattus norvegicus; assay: Inhibition of cholesterol synthesis in Wistar rat at 3 mg/kg, po in presence of [14C]acetic acid; assay type: functional, organism-based; design: dose 3 mg/kg
Procedure, shortened: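 Rats given a single 3 mg/kg oral dose; hepatic cholesterol synthesis inhibition expressed as % at 1 h post-dose.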

SMILES | inhibition in vivo at 1 mg/kg [1] | inhibition in vivo at 1 mg/kg [2] | inhibition in vivo at 1 mg/kg [3] | IC50 [4] | IC50 [5] | logD [6] | inhibition in vivo at 3 mg/kg [7] | Activity [8] | Activity [9] | Activity [10] | Activity [11] | concentration at 1 h [12] | Kp at 1 h [13] | ED50 [14] | inhibition [15]
CCc1c(OC)cccc1[C@H]1O[C@H](CC(=O)O)c2nnc(C(F)(F)F)n2-c2ccc(Cl)cc21 | 21% | 57% | 76% | 18 nM | 0.36 nM | – | – | – | – | – | – | – | – | – | –
COc1cccc([C@H]2O[C@H](CCn3cc(C(=O)O)cn3)c3nnc(C(F)(F)F)n3-c3ccc(Cl)cc32)c1OC (relative stereo) | – | – | – | 130 nM | 3.2 nM | 0.83 | 71% | – | – | – | – | – | – | – | –
COc1cccc([C@H]2O[C@H](CCn3cc(C(=O)O)cn3)c3nnc(C(C)C)n3-c3ccc(Cl)cc32)c1OC (relative stereo) | – | – | – | 91 nM | 11 nM | 0.37 | 15% | – | – | – | – | – | – | – | –
COc1cccc([C@H]2O[C@H](CC(=O)O)c3nnc(C(F)(F)F)n3-c3ccc(Cl)cc32)c1OC | 45% | 78% | 88% | 38 nM | 1.6 nM | – | – | 29% | 3% | 44% | 29% | 1040 ng/g | 66 | – | –
COc1cccc([C@H]2O[C@H](CC(=O)N3CCC(CC(=O)O)CC3)C(=O)N(CC(C)(C)COC(C)=O)c3ccc(Cl)cc32)c1OC [LAPAQUISTAT ACETATE] | – | – | – | – | – | – | – | 25% | 10% | 19% | 17% | – | – | 3.8 mg/kg | –
COc1cccc([C@H]2O[C@H](CC(=O)O)c3nnc(C(F)(F)F)n3-c3ccc(Cl)cc32)c1OC(F)(F)F | 48% | 67% | 77% | 28 nM | 0.7 nM | – | – | – | – | – | – | – | – | – | –
COc1cccc([C@H]2O[C@H](CC(=O)O)c3nnc(C(F)(F)F)n3-c3ccc(Cl)cc32)c1Cl | 55% | 77% | 93% | 19 nM | 1.1 nM | – | – | 24% | 16% | 53% | 39% | – | – | 0.11 mg/kg | Active
COc1cccc([C@H]2O[C@H](CCn3cc(C(=O)O)cn3)c3nnc(C)n3-c3ccc(Cl)cc32)c1OC (relative stereo) | – | – | – | 290 nM | 36 nM | -0.4 | 30% | – | – | – | – | – | – | – | –
COc1cccc([C@H]2O[C@H](CCn3cc(C(=O)O)cn3)c3nnc(CF)n3-c3ccc(Cl)cc32)c1OC (relative stereo) | – | – | – | 77 nM | 6 nM | – | 48% | – | – | – | – | – | – | – | –
COc1cccc([C@H]2O[C@H](CC(=O)O)c3nnc(C(F)(F)F)n3-c3ccc(Cl)cc32)c1C | 45% | 69% | 87% | 46 nM | 0.85 nM | – | – | 34% | 8% | 42% | 32% | – | – | – | –
CC(C)c1c(C(=O)Nc2ccccc2)c(-c2ccccc2)c(-c2ccc(F)cc2)n1CC[C@@H](O)C[C@@H](O)CC(=O)O | – | – | – | – | – | – | – | – | – | – | – | – | – | – | Active
